Fewer inactive variants are shown than the library holds.
B1: tRNA (parent)
chain: GUUCCGUUGGCGUAAUGGUAACGCGUCUCCCUCCUAAGGAGAAGACUGCGGGUUCGAGUCCCGUACGGAACG

Variants of: B1
Experiment: yeast fitness relative to wild type (ratio to wild type); higher = fitter; tRNA-Arg(CCU), competitive growth, 37 C, YPD
Summary of the method: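 Variants of the tRNA-Arg(CCU) gene, chemically synthesised with a 3% per-site mutation rate at 69 sites, were placed at the native genomic locus in Saccharomyces cerevisiae. The pooled strains were competed in YPD at 37°C for 24 hours in six parallel replicates. Gene amplicons from the start population and from each end population were read by 100-nucleotide paired-end sequencing. Darwinian fitness relative to wild type came from changes in genotype frequencies; genotypes needed ≥ 100 starting reads, and estimates < 0.5 were set to 0.5.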

| Variant | yeast fitness |
| --- | --- |
| U13G A36C C46U | ≤ 0.5 |
| A14G A21G C33U A43C | ≤ 0.5 |
| C4U A20U C46A | 1.02 |
| U2A G41A C66U | ≤ 0.5 |
| G6A G44A | 0.737 |
| U8A A42C G52C | ≤ 0.5 |
| C5A U64C | 0.96 |
| C11A G25C C29U A57G | ≤ 0.5 |
| A40C A42U C49G | 0.624 |
| U2A G6A U16C U28A G50A | ≤ 0.5 |
| G58A U59A | 1.06 |
| G6C C46G A70C | 0.511 |
| C5U A65G A69G A70U | ≤ 0.5 |
| C34G G48C G67A | ≤ 0.5 |
| G9A U16C | 1.05 |
| C27U U54G | 0.581 |
| G12C C29G G51A G68C | ≤ 0.5 |
| A20U G41C C46U C66A | ≤ 0.5 |
| U13G C61U A70G | 0.618 |
| G25A A45G G52A U54A | ≤ 0.5 |
| G12C C46U C49G | 0.622 |
| U8A C33U G67A | ≤ 0.5 |
| U28A G48C A70C | ≤ 0.5 |
| A20U A37U U59C | 0.675 |

| Variant | yeast fitness |
| --- | --- |
| G9A C11U A36C G68C | ≤ 0.5 |
| U26G C31U C55U | 0.564 |
| U8A G50C G56A | ≤ 0.5 |
| A42G G56A | 0.87 |
| U8C G9C A37U G38A G39A | ≤ 0.5 |
| A15U U35A G50C A65C | ≤ 0.5 |
| A43U A57C | 0.726 |
| U26A A43C | 0.966 |
| C31U A42G G58A | 0.716 |
| C34U A36U | ≤ 0.5 |
| A14G G41A A69C | ≤ 0.5 |
| C4G G6A C11U G23A A43G | ≤ 0.5 |
| C27G A45U C49U | ≤ 0.5 |
| C27U C29U A57C | ≤ 0.5 |
| U3G A45G A65G | 0.729 |
| G18A G67U | 0.75 |
| A57G C60A C66G | 0.558 |
| A21C G67C | 0.654 |
| A40G A57U | 0.624 |
| C24G C29U U35C | ≤ 0.5 |
| U64C C66U | 0.958 |
| C4U U13A | 1.1 |
| C27A A36G C49U A70U | ≤ 0.5 |
| C30A G52A A65U | ≤ 0.5 |

| Variant | yeast fitness |
| --- | --- |
| U3A C11G G12A C22U | ≤ 0.5 |
| U8A G18A U32C | ≤ 0.5 |
| G6A C49U G58A | 0.654 |
| C33A A37G | 0.531 |
| C33G A70G | 0.633 |
| C11U C29U C66G | ≤ 0.5 |
| A45U G68A | 0.926 |
| G12A C24A C34A C49A G63U G67A | ≤ 0.5 |
| U2C G10A U54A C62U C66A | ≤ 0.5 |
| C11A A42U A69U | ≤ 0.5 |
| U2G C11A C30A A57U | ≤ 0.5 |
| U19A C27U A45U C62A | ≤ 0.5 |
| G58A C61G | 0.668 |
| A21U U32A A70G | ≤ 0.5 |
| C11G A14C A37C G44C C61G G63C | ≤ 0.5 |
| G39A G58C | 0.948 |
| U54A C62G | 0.637 |
| C49G A70U | 0.872 |
| U32C A40U A69C | 0.747 |
| A20G A40G G44A C46G | ≤ 0.5 |
| C4U G12C C29U C31U U54G A65U G67A | ≤ 0.5 |
| C4G A15G A43G A57C A65U | ≤ 0.5 |
| U3A U8A C31G A40C | 0.563 |
| A20U C33U A43G U64C | ≤ 0.5 |

| Variant | yeast fitness |
| --- | --- |
| U32C G48A | 0.76 |
| U7G G48A | 0.847 |
| A37C A57G | 0.665 |
| A14U A43G U59G C62G G63A | 0.558 |
| C11U C24A | 0.606 |
| C4A A14G | 0.72 |
| G12C A43G G63A | 0.556 |
| U8G A20G C60G C61A | ≤ 0.5 |
| G44A C55U A69C | 0.585 |
| C4A U13A G18A G68C | ≤ 0.5 |
| C4G U8C C24G U47C | ≤ 0.5 |
| U2G C11U A40U C49A | 0.523 |
| C4U G12A A20G C22U A57G | ≤ 0.5 |
| C4U C34A G44C | 0.636 |
| G25U A36U C61U | ≤ 0.5 |
| U3A G12A C24U A45U | ≤ 0.5 |
| A21C G25A C30A A37U C66A | ≤ 0.5 |
| A20U U32A C66U | 0.554 |
| U32C A36U C61U | ≤ 0.5 |
| A21U C33G A42G G44A U64C | 0.558 |
| C4U G18C A20C G39A | ≤ 0.5 |
| G12C G39A A57U | ≤ 0.5 |
| C4G U13G C66U | 0.564 |
| A14G U35C A57G | ≤ 0.5 |

| Variant | yeast fitness |
| --- | --- |
| C11U A57U A65U | 0.653 |
| C33G A42G G52A C62U A70U | ≤ 0.5 |
| C4U G12A A40U A69C | 0.56 |
| A20U G41C G56C | 0.574 |
| C31G A70C | 0.689 |
| U8C A15C A21U | ≤ 0.5 |
| G50A G58C C66U | 0.649 |
| G12A A14G C30G A70U | 0.616 |
| U7G C30A C62A | ≤ 0.5 |
| C27G C30G A40G C49A A65U | ≤ 0.5 |
| A21G A43C C60A | ≤ 0.5 |
| G10A C33U C49U | 0.663 |
| U28C U59G | 0.852 |
| U16C C30U C34G C49A A70U | ≤ 0.5 |
| U3A G9C C31G C61U | 0.581 |
| C4U A14C C55U G58C | 0.595 |
| U7C A14C G18A A43C A57U G63A | ≤ 0.5 |
| A45G G68C | 0.695 |
| A15G A21G C27U U47C G56C A57G C66G | ≤ 0.5 |
| G9A C24U C30U U32G A65C C66G | ≤ 0.5 |
| U28C A57U A65U | ≤ 0.5 |
| C4G G9C C27A A36G C46A C55U A65C | ≤ 0.5 |
| C11U G25A C29U G67A A70U | ≤ 0.5 |
| U7A C46G C66G | 0.547 |

| Variant | yeast fitness |
| --- | --- |
| G6A G12C G18C G41A A43G G48A | ≤ 0.5 |
| C5U U16A G23A G25C | ≤ 0.5 |
| U26C U28A A65U | 0.524 |
| A15U C33G C62G C66U | ≤ 0.5 |
| U7C C61A | 0.678 |
| C11G G23C | 1.07 |
| A14U C27U C55G G68A | ≤ 0.5 |
| U3G C62U A70U | 0.551 |
| U16A C33A C34A C62A | ≤ 0.5 |
| G12C A37C A40U C46U G63A | ≤ 0.5 |
| C11A G44C | 0.59 |
| G6C A69C | 0.852 |
| G6C G23C | 0.643 |
| G10A C24G U47C C62U | ≤ 0.5 |
| C31A A40U U53G G56C C62G A70C | ≤ 0.5 |
| C34A A45G A57U C66U | ≤ 0.5 |
| A14G A37C A70C | 0.624 |
| C27U U59G | 0.823 |
| G6A A15G C46U C66U | 0.77 |
| C24G C27U A40U U59C G68A | 0.582 |
| U2G G9C A20G A42C C46G C49U | 0.602 |
| C30A C62G | 0.662 |
| U64C A70U | 0.953 |
| C4U U16A A20U U35C G39C A42C G48A | 0.582 |

| Variant | yeast fitness |
| --- | --- |
| A14U U19A C24G U54A | ≤ 0.5 |
| A37U C61A G67C | 0.507 |
| C5A G23A C24U A36C | ≤ 0.5 |
| U2C C49U | 0.808 |
| C46A C62U A69C | 0.69 |
| G56A C66G | 0.689 |
| C5A G41C | 0.779 |
| A21C C30G C66A | 0.572 |
| A15G G51A A70U | 0.533 |
| C29G C49G G56A | ≤ 0.5 |
| C5A U13G C24G C31A C62G U64A | ≤ 0.5 |
| U7C U64C | 0.88 |
| C46G G51C A70C | ≤ 0.5 |
| U3G A15U C46G C61A | ≤ 0.5 |
| C30G C31G U64C A65C | ≤ 0.5 |
| C27A A43C C66U | 0.709 |
| C4U A14G A20C C34U C55U | ≤ 0.5 |
| C24A C62U A70C | ≤ 0.5 |
| G9A C29U | 0.914 |
| U13C A15C C22U C34A C66A | ≤ 0.5 |
| G18C G48A C55A | ≤ 0.5 |
| G6A G12A G23C C49G U53G A57G | ≤ 0.5 |
| C24G C31G A36G A65U | ≤ 0.5 |

Reference: the RNAGym collection of RNA variant scans (doi:10.1126/science.aae0568)
